Series [1] deals with Wild type (wt) human Glu^1-Pg (plasminogen) (human). Put plainly: SPR. (In SPR one partner is held on a chip, and binding of the other changes the refractive index at the surface.)
Series [2] addresses T1, Glu^1-Pg activation by uPA (Homo sapiens, UniProt P00747). Put plainly: uPA-catalyzed Pg activation, chromogenic substrate S-2251. It counts as biochemical. The conditions noted are these: 1 mM 6-AHA.
The subject of the next series is Glu^1-Pg. The conditions noted are these: saturating amounts of 6-AHA, Cl^−-containing buffer; ref [14],[19],[20]; cited from earlier work.
Series [3] concerns the target T1, Glu^1-Pg activation by uPA. The conditions noted are these: 6-AHA, acetate buffer; ref [34]; cited from earlier work.
Series [4] deals with Glu^1-Pg activation by SK (Homo sapiens, UniProt P00747). Put plainly: SK-mediated. It counts as biochemical, human Glu^1-Pg; SK from Streptococcus equisimilis.
A short description of series [5]: Sedimentation equilibrium / self-association. It counts as physicochemical. The conditions noted are these: PAM 22 μM, 20 °C, representative scan at 15,000 rpm. The method, boiled down: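 Test protein at 22 μM final in 10 mM HEPES/100 mM NaCl, pH 7.4, at 20 °C. Centrifuged at 10,000 and 15,000 rpm. Apparent molecular weight came from a global fit of three scans at both speeds. Radius vs absorbance was simulated for the purely monomeric protein.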

Usually Kd stands for the concentration at which binding is half-saturated. A high value points to a looser complex. By koff is commonly meant a measure of how fast the partners let go of each other. The term kon denotes the rate constant with which the complex forms. High values mean fast association, low ones slow association.

Values joined by “and” are separate entries in the source; they are usually repeats but may differ in a detail not shown here. Identical values can stand only once.

T1 sequence (P00747 20-810 limits assumed): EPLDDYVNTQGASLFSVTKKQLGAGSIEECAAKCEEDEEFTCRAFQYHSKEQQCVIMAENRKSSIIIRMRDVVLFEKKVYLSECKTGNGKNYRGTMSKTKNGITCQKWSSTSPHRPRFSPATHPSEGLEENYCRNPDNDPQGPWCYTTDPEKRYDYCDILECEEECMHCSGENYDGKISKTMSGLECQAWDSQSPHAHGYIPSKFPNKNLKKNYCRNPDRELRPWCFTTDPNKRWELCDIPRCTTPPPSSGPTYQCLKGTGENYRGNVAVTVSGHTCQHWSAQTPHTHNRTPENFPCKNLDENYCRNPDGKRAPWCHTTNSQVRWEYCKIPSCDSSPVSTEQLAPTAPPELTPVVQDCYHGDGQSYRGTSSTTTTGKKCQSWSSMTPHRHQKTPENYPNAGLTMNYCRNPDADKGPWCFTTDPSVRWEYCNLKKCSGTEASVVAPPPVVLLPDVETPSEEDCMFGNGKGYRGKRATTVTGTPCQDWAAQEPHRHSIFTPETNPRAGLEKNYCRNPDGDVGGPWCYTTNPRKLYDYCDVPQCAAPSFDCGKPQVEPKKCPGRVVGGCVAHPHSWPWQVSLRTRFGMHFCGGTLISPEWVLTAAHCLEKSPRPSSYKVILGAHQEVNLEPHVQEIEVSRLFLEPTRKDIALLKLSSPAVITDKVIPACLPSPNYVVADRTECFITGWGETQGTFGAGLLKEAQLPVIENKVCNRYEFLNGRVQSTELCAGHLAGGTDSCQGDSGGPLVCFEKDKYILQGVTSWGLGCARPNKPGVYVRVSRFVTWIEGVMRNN

Take “Wt-PAM (Pg-binding group A streptococcal M-like protein, GAS strain NS13) (from UniProt P49054 30-384) (natural protein)”: in series [1], the Kd is 23 nM and 33 nM; the off-rate (koff) amounted to 0.0079 s⁻¹; the kon was determined as 340000 M⁻¹ s⁻¹.

For “K^98A/K^111A PAM (KK-PAM) (from UniProt P49054 30-384) (natural protein)”, in series [1], the equilibrium dissociation constant (Kd) is 38 nM and 44 nM; the koff came out at 0.0095 s⁻¹; the kon turned out to be 250000 M⁻¹ s⁻¹.

For the molecule `NCCCCCC(=O)O` [6-AHA, 6-aminohexanoic acid], the “rate enhancement of uPA-catalyzed Pm generation” value in series [2] (Cl^− buffer (data not shown)) came to 2.2 fold; in series [2] (acetate buffer (data not shown)) it was 1.1 fold. In addition, the “decrease in sedimentation coefficient (S°20,w) of Pg” value in the series with Glu^1-Pg was “approximately 1 unit”. The “increase in Pg conversion by uPA” value in series [3] was 1.2 fold.

In series [1], “K^98A/R^101A/H^102A/E^104A/K^111A PAM (KRHEK-PAM) (from UniProt P49054 30-384) (natural protein)” gave a Kd of 50 nM, an off-rate constant (koff) of 0.017 s⁻¹ and a kon of 340000 M⁻¹ s⁻¹.

In the case of “wt-PAM: Pg-binding group A streptococcal M-like protein, GAS strain NS13, full-length wild type (VEKLTADAELQRLKNERHEEAELERLKSEY)”, in series [4] (20 nM PAM, Pg 80 nM, equimolar SK, 10 mM HEPES/100 mM NaCl, pH 7.4), the “increase in SK-mediated Pg activation rate” value was determined as 3.6 fold. The “enhancement in Pg conversion rate by SK” value in series [4] (500 nM PAM, Cl^− buffer (data not shown)) stood at 220 fold. Moreover, in series [5], the “apparent molecular weight (Mw,app), self-association” value is 71600.

Turning to “R^101A/H^102A PAM (RH-PAM) (from UniProt P49054 30-384) (natural protein)”, in series [1], the dissociation constant (Kd) is 424 nM and 731 nM; the koff came out at 0.014 s⁻¹; the kon worked out at 33000 M⁻¹ s⁻¹.

The record behind these values is article PMC2846993 (Biochimica et biophysica acta, 2010).
